Experimental data taken from ChEMBL document CHEMBL1153527, “Discovery of a novel series of quinolone and naphthyridine derivatives as potential topoisomerase I inhibitors by scaffold modification” (J Med Chem, 2009).
Activity calls are given as the source filed them. The rule behind the calls is not given here.

Experiments:
HT-29 [1] = experiment: Cell cycle distribution in human HT-29 cells assessed as accumulation at S phase at 0.1 uM after 48 hrs by flow cytometry; assay type: functional, cell-based
In short: (§1)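 HT-29 cells were exposed to vehicle or compound for 6, 12, 24 or 48 h. Attached and floating cells were collected by trypsin-EDTA, fixed in 70% ethanol, and treated with 0.1% Triton X-100 for 30 min. They were stained with 50 μg/mL PI plus 50 μg/mL RNase A for 30 min in the dark at room temperature. 10000 cells were read by FL2 at 488 nm excitation. S-phase and sub-G1 (apoptotic) fractions are expressed as % of total cells.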

HT-29 [2] = experiment: Cell cycle distribution in human HT-29 cells assessed as accumulation at sub-G1 phase at 0.1 uM after 48 hrs by flow cytometry; assay type: functional, cell-based; in short: as §1
HT-29 [3] = experiment: Induction of apoptosis in human HT-29 cells assessed as increase in accumulation at sub-G1 phase at 0.1 uM after 48 hrs by flow cytometry; assay type: functional; in short: as §1
HT-29 [4] = experiment: Antitumor activity against human HT-29 cells xenografted in athymic BALB/c nude mouse at 5 mg/kg, ip for 2 days measured after 30 days relative to placebo control; assay type: functional; conditions: route intraperitoneal
In short: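 Female athymic BALB/c nude mice (35-40 days old, 18-22 g). HT-29 tumours first grown from 1 × 10^7 cells injected s.c. in the axillary fossa, then excised and transplanted. Treatment started at 100-300 mm3. Groups of n=6 were dosed i.p. daily in 400 μL: saline for 10 days, 5 mg/kg for 2 days, or 75/150 mg/kg for 10 days. Caliper volume was V=1/2·a·b². Values are relative to start volume, compared with placebo by Student's t test, and mice were killed on day 30.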

[5] = Cytotoxicity against estrogen receptor-negative human […] cells expressing p53 mutant after 48 hrs by SRB assay; assay type: functional, cell-based
In short: (§2)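 Cell lines came from CCRC, Taiwan. Cells were seeded at about 5 × 10^3 per well and left overnight. They were then given serum-free medium containing 0-10 μM compound (0.08-10 μM serial dilutions) for 48 h at 37 °C. Cells were fixed with TCA (10% final), stained with SRB (0.4% final), and the dye was dissolved in 10 mM Tris with A515 read. IC50 was taken from a fitted log concentration-response curve.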

A549 = experiment: Cytotoxicity against human A549 cells expressing wild type p53 after 48 hrs by SRB assay; assay type: functional, cell-based; conditions: A549, 48 h; in short: as §2
HepG2 = experiment: Cytotoxicity against human HepG2 cells expressing wild type p53 after 48 hrs by SRB assay; assay type: functional, cell-based; conditions: HepG2, 48 h; in short: as §2
HeLa = experiment: Cytotoxicity against p53-deficient human HeLa cells after 48 hrs by SRB assay; assay type: functional, cell-based; in short: as §2
HT-29 [6] = experiment: Cytotoxicity against human HT-29 cells expressing p53 mutant after 48 hrs by SRB assay; assay type: functional, cell-based; conditions: HT-29, 48 h; in short: as §2
AGS = experiment: Cytotoxicity against human AGS cells expressing wild type p53 after 48 hrs by SRB assay; assay type: functional, cell-based; in short: as §2
MCF7 = experiment: Cytotoxicity against estrogen receptor-positive human MCF7 cells expressing wild type p53 after 48 hrs by SRB assay; assay type: functional, cell-based; conditions: MCF7, 48 h; in short: as §2
[7] = Cytotoxicity against p53-deficient human Hep3B cells after 48 hrs by SRB assay; assay type: functional, cell-based, Hep 3B2; in short: as §2
PC-3 = experiment: Cytotoxicity against p53-deficient human PC3 cells after 48 hrs by SRB assay; assay type: functional, cell-based; conditions: PC-3, 48 h; in short: as §2
U-937 = experiment: Cytotoxicity against human U937 cells expressing p53 mutant after 48 hrs by SRB assay; assay type: functional, cell-based; conditions: U-937, 48 h
THP-1 = experiment: Cytotoxicity against human THP1 cells expressing p53 mutant after 48 hrs by SRB assay; assay type: functional, cell-based; conditions: THP-1, 48 h
K562 = experiment: Cytotoxicity against p53-deficient human K562 cells after 48 hrs by SRB assay; assay type: functional, cell-based; conditions: K562, 48 h
HT-29 [8] = experiment: Cell cycle distribution in human HT-29 cells assessed as accumulation at S phase at 0.1 uM after 6 hrs by flow cytometry; assay type: functional, cell-based; in short: as §1
HT-29 [9] = experiment: Cell cycle distribution in human HT-29 cells assessed as accumulation at S phase at 0.1 uM after 12 hrs by flow cytometry; assay type: functional, cell-based; in short: as §1
HT-29 [10] = experiment: Cell cycle distribution in human HT-29 cells assessed as accumulation at S phase at 0.1 uM after 24 hrs by flow cytometry; assay type: functional, cell-based; in short: as §1
[11] = biological target: T1, DNA topoisomerase 1 (Homo sapiens) (UniProt P11387); experiment: Induction of human topoisomerase 1-mediated chromosomal DNA strand breaks in HT-29 cells at 10 uM after 1 hr by comet assay; assay type: cell-based
T1 sequence (whole entry): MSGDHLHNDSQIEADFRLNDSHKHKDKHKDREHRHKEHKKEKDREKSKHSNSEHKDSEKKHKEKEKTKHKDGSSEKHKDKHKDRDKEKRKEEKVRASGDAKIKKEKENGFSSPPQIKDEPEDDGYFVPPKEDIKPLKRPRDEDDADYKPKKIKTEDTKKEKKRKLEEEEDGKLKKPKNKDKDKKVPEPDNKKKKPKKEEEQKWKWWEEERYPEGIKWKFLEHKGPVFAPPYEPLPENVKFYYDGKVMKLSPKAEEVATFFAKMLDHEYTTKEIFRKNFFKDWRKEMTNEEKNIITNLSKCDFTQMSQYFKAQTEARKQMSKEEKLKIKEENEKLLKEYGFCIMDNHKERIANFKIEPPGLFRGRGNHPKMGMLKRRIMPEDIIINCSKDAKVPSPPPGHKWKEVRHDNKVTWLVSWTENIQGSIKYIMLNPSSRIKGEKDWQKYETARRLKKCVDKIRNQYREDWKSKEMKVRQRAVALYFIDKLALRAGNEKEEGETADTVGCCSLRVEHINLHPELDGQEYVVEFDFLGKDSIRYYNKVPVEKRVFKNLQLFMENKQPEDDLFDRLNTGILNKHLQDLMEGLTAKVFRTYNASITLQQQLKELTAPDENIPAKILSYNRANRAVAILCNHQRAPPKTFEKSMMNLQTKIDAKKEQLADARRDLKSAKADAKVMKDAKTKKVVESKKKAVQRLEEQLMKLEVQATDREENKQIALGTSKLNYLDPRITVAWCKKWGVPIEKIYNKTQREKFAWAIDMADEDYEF
In short: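 HT-29 cells were seeded at 1 × 10^4 per well and attached overnight, then treated for 1 h. Untreated cells served as negative control. Cells in low-melting agarose on precoated slides were lysed at pH 10.5 for 30 min at 4 °C and unwound in 300 mM NaOH/1 mM EDTA (pH >13) for 30 min at 4 °C. Electrophoresis ran 10 min at 16 V, with SYBR Gold staining. Read-out was mean % tail DNA from ≥50 nuclei, duplicates in three independent experiments.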

| Structure (SMILES) | Activity (HT-29 [1]) | Activity (HT-29 [2]) | Activity (HT-29 [3]) [%] | GI50 [5] [nM] | IC50 [5] [nM] | GI50 (A549) [nM] | IC50 (A549) [nM] | GI50 (HepG2) [nM] | IC50 (HepG2) [nM] | GI50 (HeLa) [nM] | IC50 (HeLa) [nM] | GI50 (HT-29 [6]) [nM] | IC50 (HT-29 [6]) [nM] | GI50 (AGS) [nM] | IC50 (AGS) [nM] | GI50 (MCF7) [nM] | IC50 (MCF7) [nM] | GI50 [7] [nM] | IC50 [7] [nM] | GI50 (PC-3) [nM] | also measured |
| --- | --- | --- | --- | --- | --- | --- | --- | --- | --- | --- | --- | --- | --- | --- | --- | --- | --- | --- | --- | --- | --- |
| CC[C@@]1(O)C(=O)OCc2c1cc1n(c2=O)Cc2cc3c(CN(C)C)c(O)ccc3nc2-1 [TOPOTECAN] | Active | Active | 40.5 | 900 | 2000 | 900 | 1900 | 1200 | 1600 | 80 | 1600 | 80 | 400 | 100 | 300 | 800 | 2000 | 400 | 1400 | 1300 | Activity (HT-29 [4]): 76%; IC50 (PC-3): 2000 nM; IC50 (U-937): 1100 nM; IC50 (THP-1): 1500 nM; IC50 (K562): 1700 nM; Activity (HT-29 [8]): Active; Activity (HT-29 [9]): Active; Activity (HT-29 [10]): Active |
| CC[C@@]1(O)C(=O)OCc2c1cc1n(c2=O)Cc2cc3ccccc3nc2-1 [CAMPTOTHECIN] | Active | Active | 44.8 | 80 | 1700 | 10 | 40 | 100 | 200 | 40 | 200 | 30 | 400 | 10 | 20 | 10 | 1100 | 10 | 60 | 700 | Activity [11]: 84%; IC50 (PC-3): 1400 nM; IC50 (U-937): 300 nM; IC50 (THP-1): 600 nM; IC50 (K562): 1400 nM; Activity (HT-29 [8]): Active; Activity (HT-29 [9]): Active; Activity (HT-29 [10]): Active |
